Data: EPA's CvTdb concentration-time database

Legend:
[1] = tested on: Hamster; test: concentration in plasma after dosing; details: dosed: 2,4-Dichlorophenoxyacetic acid, 40 mg/kg, oral, Male, Syrian Golden
How it was run: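 A PubMed search, classifier screening and manual review identified published in vivo toxicokinetic studies, which together with two structured collections supplied concentration-versus-time and amount-versus-time points. Points were mostly digitised from plot screenshots with WebPlotDigitizer, otherwise copied from tables. Dose, route, subject details and medium were hand-curated from each paper, and sampling and analytical methods are those of the sources, often unreported.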

[2] = tested on: Mouse; test: concentration in plasma after dosing; details: dosed: 2,4-Dichlorophenoxyacetic acid, 1.0 mg/kg, iv, Male, B6C3F1
[3] = tested on: Rat; test: concentration in plasma after dosing; details: dosed: 2-Hydroxy-4-methoxybenzophenone, 250 mg/kg, oral, Female, F344
[4] = tested on: Rat; test: concentration in plasma after dosing; details: dosed: 2-Hydroxy-4-methoxybenzophenone, 250 mg/kg, oral, Female, F344; remark: listed apart in the source
[5] = tested on: Mouse; test: concentration in plasma after dosing; details: 2 h; dosed: 2-Hydroxy-4-methoxybenzophenone; 50 mg/kg; iv; Female; B6C3F1
[6] = tested on: Rat; test: concentration in plasma after dosing; details: dosed: 2-Hydroxy-4-methoxybenzophenone, 100 mg/kg, oral, Female, F344
[7] = tested on: Mouse; test: concentration in plasma after dosing; details: 10 min; dosed: 2-Hydroxy-4-methoxybenzophenone; 500 mg/kg; oral; Male; B6C3F1
[8] = tested on: Rat; test: concentration in plasma after dosing; details: dosed: 2-Hydroxy-4-methoxybenzophenone, 100 mg/kg, oral, Male, F344
[9] = tested on: Rat; test: concentration in plasma after dosing; details: dosed: Methyleugenol, 37 mg/kg, iv, Female, F344
[10] = tested on: Rat; test: concentration in plasma after dosing; details: dosed: Methyleugenol, 37 mg/kg, oral, Male, F344/N
[11] = tested on: Rat; test: concentration in plasma after dosing; details: dosed: Methyleugenol, 37 mg/kg, oral, Female, F344/N
[12] = tested on: Rat; test: concentration in brain after dosing; details: 3 h; dosed: Perfluorohexane-1-sulphonic acid – potassium salt; 16 mg/kg; oral; Female; Harlan Sprague Dawley
[13] = tested on: Rat; test: concentration in brain after dosing; details: 192 h; dosed: Perfluorohexane-1-sulphonic acid – potassium salt; 16 mg/kg; oral; Female; F344
[14] = tested on: Rat; test: concentration in brain after dosing; details: 48 h; dosed: Perfluorohexane-1-sulphonic acid – potassium salt; 16 mg/kg; oral; Female; Harlan Sprague Dawley
[15] = tested on: Rat; test: concentration in kidney after dosing; details: 48 h; dosed: Perfluorohexane-1-sulphonic acid – potassium salt; 16 mg/kg; oral; Female; Harlan Sprague Dawley
[16] = tested on: Rat; test: concentration in liver after dosing; details: 528 h; dosed: Perfluorohexane-1-sulphonic acid – potassium salt; 16 mg/kg; oral; Female; F344
[17] = tested on: Rat; test: concentration in liver after dosing; details: 192 h; dosed: Perfluorohexane-1-sulphonic acid – potassium salt; 16 mg/kg; oral; Female; Harlan Sprague Dawley
[18] = tested on: Rat; test: concentration in brain after dosing; details: 3 h; dosed: Perfluorohexane-1-sulphonic acid – potassium salt; 16 mg/kg; oral; Female; F344
[19] = tested on: Rat; test: concentration in plasma after dosing; details: dosed: Perfluorohexane-1-sulphonic acid – potassium salt, 4 mg/kg, oral, Male, F344
[20] = tested on: Rat; test: concentration in plasma after dosing; details: 3 h; dosed: Primidone; 30 mg/kg; oral; Female; F344
[21] = tested on: Rat; test: concentration in plasma after dosing; details: 9 h; dosed: Primidone; 80 mg/kg; oral; Female; F344
[22] = tested on: Rat; test: concentration in plasma after dosing; details: 0.25 h; dosed: Primidone; 80 mg/kg; oral; Female; Harlan Sprague-Dawley
[23] = tested on: Rat; test: concentration in plasma after dosing; details: 1.5 h; dosed: Primidone; 80 mg/kg; oral; Female; F344
[24] = tested on: Rat; test: concentration in plasma after dosing; details: 6 h; dosed: Primidone; 130 mg/kg; oral; Female; F344
[25] = tested on: Rat; test: concentration in plasma after dosing; details: 20 h; dosed: Pyridine; 25 mg/kg; oral; Male; F344
[26] = tested on: Rat; test: concentration in plasma after dosing; details: 20 min; dosed: Pyridine; 10 mg/kg; oral; Female; Harlan Sprague-Dawley
[27] = tested on: Rat; test: concentration in plasma after dosing; details: 20 min; dosed: Pyridine; 10 mg/kg; iv; Male; F344
[28] = tested on: Rat; test: concentration in plasma after dosing; details: 40 h; dosed: Pyridine; 100 mg/kg; oral; Male; F344
[29] = tested on: Rat; test: concentration in brain after dosing; details: 0.5 h; dosed: alpha-Thujone; 25 mg/kg; oral; Male; Harlan Sprague Dawley
[30] = tested on: Rat; test: concentration in brain after dosing; details: 3 h; dosed: alpha-Thujone; 50 mg/kg; oral; Female; Harlan Sprague Dawley
[31] = tested on: Rat; test: concentration in plasma after dosing; details: 6 h; dosed: alpha-Thujone; 25 mg/kg; oral; Male; Harlan Sprague Dawley
[32] = tested on: Rat; test: concentration in brain after dosing; details: 2 h; dosed: 76231-76-0; 3.0 mg/kg; iv; Female; F344

O=C(O)COc1ccc(Cl)cc1Cl [2,4-Dichlorophenoxyacetic acid]
concentration in plasma [ng/mL]
Details	[1]	[2]
0.25 h	57000	8220
0.5 h	88000	6040
1 h	40700	3120
1.5 h	16600	–
2 h	12000	–
2.5 h	–	266
3 h	–	1250
4 h	3730	–
5 min	26600	6550
6 h	1400	–
10 h	34300	–

O=C(c1ccccc1)c1ccc(O)cc1O [2,4-Dihydroxybenzophenone]
Details	concentration in plasma [ng/mL]
[3], 3 h	148
[3], 10 min	119
[4], 0.25 h	473
[4], 4 h	68
[6], 0.5 h	195
[6], 5 h	85.4
[8], 0.5 h	160
[8], 5 h	40

Details	concentration in plasma [ng/mL]
[5]	39.7
[7]	1690

C=CCc1ccc(OC)c(OC)c1 [Methyleugenol]
Details	concentration in plasma [ng/mL]
[9], 0.5 h	1330
[9], 0.75 h	535
[10], 2 h	32
[10], 10 min	268
[11], 5 h	16.9
[11], 5 min	211

O=S(=O)([O-])C(F)(F)C(F)(F)C(F)(F)C(F)(F)C(F)(F)C(F)(F)F.[K+] [Perfluorohexane-1-sulphonic acid – potassium salt]
Details	concentration in brain [ng/g]	concentration in kidney [ng/g]	concentration in liver [ng/g]
[12]	1560	–	–
[13]	929	–	–
[14]	496	–	–
[15]	–	11300	–
[16]	–	–	29800
[17]	–	–	1580
[18]	1600	–	–

[19]
Details	concentration in plasma [ng/mL]
0.25 h	5490
12 h	31800
528 h	8940

CCC1(c2ccccc2)C(=O)NCNC1=O [Primidone]
Details	concentration in plasma [ng/mL]
[20]	19900
[21]	21600
[22]	12500
[23]	70300
[24]	74300

c1ccncc1 [Pyridine]
Details	concentration in plasma [ng/mL]
[25]	4760
[26]	3970
[27]	6010
[28]	18400

CC(C)[C@]12CC(=O)[C@H](C)[C@H]1C2 [alpha-Thujone]
Details	concentration in brain [ng/g]	concentration in plasma [ng/mL]
[29]	285	–
[30]	615	–
[31]	–	83.5
[32]	19.3	–
